Test system: UO-31
Experiment: Antitumor activity against human UO31 cells at 10^-5 M after 48 hrs by SRB assay
Assay type: functional
Conditions: UO-31, 48 h, read-out: GI
How it was run: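 Single-dose screen following the National Cancer Institute Drug Evaluation Branch protocol, run on the NCI panel of 60 human tumour cell lines covering nine cancer types. Percent growth of treated cells was recorded and reported as percentage growth inhibition (GI%). Compounds meeting preset inhibition thresholds advanced to a five-dose, 10-fold dilution series.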

Question: How did the inhibition of growth at 10 µM turn out when `Cc1cc2nc(-c3c(N)ncc(C#N)c3-c3ccc(O)cc3)[nH]c2cc1C` was run?
Answer: Its inhibition of growth at 10 µM is 33.4%.

Source: ChEMBL document CHEMBL1821649, “Synthesis, characterization of some benzazoles bearing pyridine moiety: search for novel anticancer agents” (2011)
